# Active and inactive are the calls of the source. The calls are words filed in the database; no cut-off is given here.
# Legend:
# [1] = target: T1, Protein cereblon/Tyrosine-protein phosphatase non-receptor type 11 (Homo sapiens, UniProt Q06124+Q96SW2); experiment: Protac activity at SHP2/CRBN in human MV4-11 cells assessed as SHP2 degradation at 8 nM measured after 12 hrs by Western blot analysis relative to control; assay type: cell-based
# How it was run: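 MV4-11 cells (IMDM, 10% FBS, 37 °C, 5% CO2) plated at 1.0×10^6 cells/well and exposed 12 h to 8 or 200 nM. Lysis in RIPA with protease inhibitors, then SDS-PAGE, nitrocellulose transfer and anti-human SHP2 immunoblot. SHP2 signal normalized to GAPDH and percent degradation quantified by densitometry. Reported as the average of two independent measurements.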
# Target sequence in this assay (Q96SW2 whole entry partner, one chain of several): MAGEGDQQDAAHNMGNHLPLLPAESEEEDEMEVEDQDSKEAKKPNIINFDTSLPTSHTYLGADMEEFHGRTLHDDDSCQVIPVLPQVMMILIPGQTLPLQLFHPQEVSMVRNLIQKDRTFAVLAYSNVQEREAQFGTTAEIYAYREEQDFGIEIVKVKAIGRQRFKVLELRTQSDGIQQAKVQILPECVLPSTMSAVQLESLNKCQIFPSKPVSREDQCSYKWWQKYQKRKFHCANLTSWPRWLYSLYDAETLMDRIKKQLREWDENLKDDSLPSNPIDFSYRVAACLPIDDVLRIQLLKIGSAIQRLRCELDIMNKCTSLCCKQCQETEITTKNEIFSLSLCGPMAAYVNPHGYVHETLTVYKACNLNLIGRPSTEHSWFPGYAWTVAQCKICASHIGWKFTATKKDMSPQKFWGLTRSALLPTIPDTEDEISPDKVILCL
# MV4-11 [2] = experiment: Antiproliferative activity against human MV4-11 cells assessed as inhibition of cell proliferation measured after 72 hrs by MTS assay; assay type: functional, cell-based; settings: MV4-11, 72 h
# How it was run: (§1)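 MV4;11 (ATCC, STR-authenticated) in IMDM with 10% FBS, penicillin/streptomycin, 37 °C, 5% CO2. Seeded at 1.0–4.0 × 10^4 cells/well, rested 2 h, then exposed to 0.01% DMSO or graded compound concentrations for 72 h. MTS/PMS added for 2–4 h. IC50 from sigmoidal variable-slope nonlinear regression; mean ± SEM of at least three separate assays, each in triplicate.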
# [3] = target: T2, Tyrosine-protein phosphatase non-receptor type 11 (Homo sapiens, UniProt Q06124); experiment: Inhibition of human SHP2 catalytic activity
# T2 sequence (Q06124 whole entry): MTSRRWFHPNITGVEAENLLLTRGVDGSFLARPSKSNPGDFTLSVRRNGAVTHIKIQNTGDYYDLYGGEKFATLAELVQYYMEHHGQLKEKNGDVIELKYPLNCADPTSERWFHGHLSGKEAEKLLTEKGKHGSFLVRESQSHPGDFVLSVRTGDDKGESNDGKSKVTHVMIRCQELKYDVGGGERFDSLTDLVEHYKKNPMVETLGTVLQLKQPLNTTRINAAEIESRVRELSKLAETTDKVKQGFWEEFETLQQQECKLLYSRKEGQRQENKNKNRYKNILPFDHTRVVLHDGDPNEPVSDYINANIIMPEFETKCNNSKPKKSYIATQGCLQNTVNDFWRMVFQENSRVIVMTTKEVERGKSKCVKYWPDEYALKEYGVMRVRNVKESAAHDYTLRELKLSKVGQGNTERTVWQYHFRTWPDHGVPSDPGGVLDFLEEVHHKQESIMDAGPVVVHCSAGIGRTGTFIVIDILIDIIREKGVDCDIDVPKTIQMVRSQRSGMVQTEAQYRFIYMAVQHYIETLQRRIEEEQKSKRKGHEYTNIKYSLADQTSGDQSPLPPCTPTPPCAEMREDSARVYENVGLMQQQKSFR
# [4] = target: T1, Protein cereblon/Tyrosine-protein phosphatase non-receptor type 11; experiment: Protac activity at SHP2/CRBN in human MV4-11 cells assessed as decrease in SHP2 protein level measured after 12 hrs by Western blot analysis; assay type: cell-based; settings: dose 8-500 nM
# How it was run: (§2)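 MV4-11 cells, 1.0×10^6 cells/well, treated 12 h across a concentration series. Lysed in RIPA plus protease inhibitors, separated by SDS-PAGE onto nitrocellulose and immunoblotted for SHP2 with GAPDH as loading control. Band intensities normalized to GAPDH; DC50 derived from the quantified SHP2 levels.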
# Target sequence in this assay (Q96SW2 whole entry partner, one chain of several): as the sequence (Q96SW2 whole entry partner, one chain of several) above
# [5] = target: T1, Protein cereblon/Tyrosine-protein phosphatase non-receptor type 11; experiment: Protac activity at SHP2/CRBN in human MV4-11 cells assessed as induction of SHP2 degradation measured after 12 hrs by Western blot analysis; assay type: cell-based; how it was run: as §2
# Target sequence in this assay (Q96SW2 whole entry, one chain of several): as the sequence (Q96SW2 whole entry partner, one chain of several) above
# [6] = target: T1, Protein cereblon/Tyrosine-protein phosphatase non-receptor type 11; experiment: Protac activity at SHP2/CRBN in human MV4-11 cells assessed as SHP2 degradation at 100 nM measured after 6 hrs by Western blot analysis relative to control; assay type: cell-based
# Target sequence in this assay (Q96SW2 whole entry partner, one chain of several): as the sequence (Q96SW2 whole entry partner, one chain of several) above
# [7] = target: T1, Protein cereblon/Tyrosine-protein phosphatase non-receptor type 11; experiment: Protac activity at SHP2/CRBN in human MV4-11 cells assessed as SHP2 degradation at 100 nM measured after 24 hrs by Western blot analysis relative to control; assay type: cell-based
# Target sequence in this assay (Q96SW2 whole entry partner, one chain of several): as the sequence (Q96SW2 whole entry partner, one chain of several) above
# MV4-11 [8] = experiment: Cell cycle arrest in human MV4-11 cells assessed as accumulation at G1 phase measured after 24 hrs by PI staining based flow cytometry assay; assay type: functional
# How it was run: (§3)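 MV4-11 cells treated 24 h, then washed twice in cold PBS and fixed in ethanol overnight at 4 °C. Stained with propidium iodide plus RNase for 15 min at 37 °C. Cell-cycle distribution measured by flow cytometry.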
# MV4-11 [9] = experiment: Induction of apoptosis in human MV4-11 cells assessed as viable cells at 70 nM measured after 48 hrs by Annexin V/FITC-PI staining based flowcytometry assay (reference value: 91%); assay type: functional
# MV4-11 [10] = experiment: Induction of apoptosis in human MV4-11 cells assessed as early apoptotic cells at 70 nM measured after 48 hrs by Annexin V/FITC-PI staining based flowcytometry assay (reference value: 2.99%); assay type: functional
# MV4-11 [11] = experiment: Induction of apoptosis in human MV4-11 cells assessed as late apoptotic cells at 70 nM measured after 48 hrs by Annexin V/FITC-PI staining based flowcytometry assay (reference value: 5.95%); assay type: functional
# MV4-11 [12] = experiment: Induction of apoptosis in human MV4-11 cells assessed as necrotic cells at 70 nM measured after 48 hrs by Annexin V/FITC-PI staining based flowcytometry assay (reference value: 0.07%); assay type: functional
# MV4-11 [13] = experiment: Induction of apoptosis in human MV4-11 cells assessed as viable cells at 200 nM measured after 48 hrs by Annexin V/FITC-PI staining based flowcytometry assay (reference value: 91%); assay type: functional
# MV4-11 [14] = experiment: Induction of apoptosis in human MV4-11 cells assessed as early apoptotic cells at 200 nM measured after 48 hrs by Annexin V/FITC-PI staining based flowcytometry assay (reference value: 2.99%); assay type: functional
# MV4-11 [15] = experiment: Induction of apoptosis in human MV4-11 cells assessed as late apoptotic cells at 200 nM measured after 48 hrs by Annexin V/FITC-PI staining based flowcytometry assay (reference value: 5.95%); assay type: functional
# MV4-11 [16] = experiment: Induction of apoptosis in human MV4-11 cells assessed as necrotic cells at 200 nM measured after 48 hrs by Annexin V/FITC-PI staining based flowcytometry assay (reference value: 0.07%); assay type: functional
# MV4-11 [17] = experiment: Induction of apoptosis in human MV4-11 cells assessed as viable cells at 600 nM measured after 48 hrs by Annexin V/FITC-PI staining based flowcytometry assay (reference value: 91%); assay type: functional
# MV4-11 [18] = experiment: Induction of apoptosis in human MV4-11 cells assessed as early apoptotic cells at 600 nM measured after 48 hrs by Annexin V/FITC-PI staining based flowcytometry assay (reference value: 2.99%); assay type: functional
# MV4-11 [19] = experiment: Induction of apoptosis in human MV4-11 cells assessed as late apoptotic cells at 600 nM measured after 48 hrs by Annexin V/FITC-PI staining based flowcytometry assay (reference value: 5.95%); assay type: functional
# MV4-11 [20] = experiment: Induction of apoptosis in human MV4-11 cells assessed as necrotic cells at 600 nM measured after 48 hrs by Annexin V/FITC-PI staining based flowcytometry assay (reference value: 0.07%); assay type: functional
# [21] = target: T3, Tyrosine-protein phosphatase non-receptor type 11 (Homo sapiens) (UniProt Q06124); experiment: Induction of SHP2 degradation in CRBN knock out human MV4-11 cells at 8 to 200 nM measured after 12 hrs by Western blot analysis; assay type: cell-based; settings: dose 8-200 nM
# T3 sequence (whole entry): T2 sequence (Q06124 whole entry)
# MV4-11 [22] = experiment: Cytotoxicity against CRBN knock out human MV4-11 cells assessed as cell viability measured after 72 hrs by MTS assay; assay type: cell-based; settings: MV4-11, 72 h
# How it was run: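 MV4;11 cells with CRBN knocked out, cultured in IMDM with 10% FBS, penicillin/streptomycin, 37 °C, 5% CO2. Seeded at 1.0–4.0 × 10^4 cells/well, rested 2 h, then given 0.01% DMSO or graded compound concentrations for 72 h. Viability by MTS/PMS over 2–4 h. IC50 from sigmoidal variable-slope fit; mean ± SEM of ≥3 assays in triplicate.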
# MV4-11 [23] = experiment: Cytotoxicity against human MV4-11 cells assessed as cell viability measured after 72 hrs by MTS assay; assay type: functional, cell-based; settings: MV4-11, 72 h; how it was run: as §1
# MV4-11 [24] = experiment: Cell cycle arrest in human MV4-11 cells assessed as accumulation at G1 phase at 200 nM measured after 24 hrs by PI staining based flow cytometry assay; assay type: functional; how it was run: as §3
# [25] = Homo sapiens, MV4-11, read-out: Activity
smiles,measurement,setting,value
C[C@@H]1OCC2(CCN(c3cnc(Sc4cccc(NC(=O)CCC(=O)NCCOCCOCCOCCNc5cccc6c5C(=O)N(C5CCC(=O)NC5=O)C6=O)c4Cl)c(N)n3)CC2)[C@@H]1N (some centres undefined),Activity,[1],28%
C[C@@H]1OCC2(CCN(c3cnc(Sc4cccc(NC(=O)CCC(=O)NCCOCCNc5cccc6c5C(=O)N(C5CCC(=O)NC5=O)C6=O)c4Cl)c(N)n3)CC2)[C@@H]1N (some centres undefined),Activity,[1],6%
C[C@@H]1OCC2(CCN(c3cnc(Sc4cccc(NC(=O)CCC(=O)NCCOCCOCCNc5cccc6c5C(=O)N(C5CCC(=O)NC5=O)C6=O)c4Cl)c(N)n3)CC2)[C@@H]1N (some centres undefined),Activity,[1],25%
C[C@@H]1OCC2(CCN(c3cnc(Sc4cccc(N)c4Cl)c(N)n3)CC2)[C@@H]1N,IC50,MV4-11 [2],60 nM
same,IC50,[3],17 nM
C[C@@H]1OCC2(CCN(c3cnc(Sc4cccc(NC(=O)CCC(=O)NCCOCCNc5ccc6c(c5)C(=O)N(C5CCC(=O)NC5=O)C6=O)c4Cl)c(N)n3)CC2)[C@@H]1N (some centres undefined),Activity,[1],< 5%
C[C@@H]1OCC2(CCN(c3cnc(Sc4cccc(NC(=O)CCC(=O)NCCCCCCCCCNc5cccc6c5C(=O)N(C5CCC(=O)NC5=O)C6=O)c4Cl)c(N)n3)CC2)[C@@H]1N (some centres undefined),Activity,[1],23%
C[C@@H]1OCC2(CCN(c3cnc(Sc4cccc(NC(=O)CCC(=O)NCCCCCCCCCCCNc5cccc6c5C(=O)N(C5CCC(=O)NC5=O)C6=O)c4Cl)c(N)n3)CC2)[C@@H]1N (some centres undefined),Activity,[1],26%
C[C@@H]1OCC2(CCN(c3cnc(Sc4cccc(NC(=O)CCC(=O)NCCCCCCCCCCNc5cccc6c5C(=O)N(C5CCC(=O)NC5=O)C6=O)c4Cl)c(N)n3)CC2)[C@@H]1N (some centres undefined),Activity,[1],0%
C[C@@H]1OCC2(CCN(c3cnc(Sc4cccc(NC(=O)CCC(=O)NCCOCCOCCOCCNc5ccc6c(c5)C(=O)N(C5CCC(=O)NC5=O)C6=O)c4Cl)c(N)n3)CC2)[C@@H]1N (some centres undefined),Activity,[1],< 5%
C[C@@H]1OCC2(CCN(c3cnc(Sc4cccc(NC(=O)CCC(=O)NCCCCCCCCCCCCCNc5cccc6c5C(=O)N(C5CCC(=O)NC5=O)C6=O)c4Cl)c(N)n3)CC2)[C@@H]1N (some centres undefined),Activity,[1],8%
C[C@@H]1OCC2(CCN(c3cnc(Sc4cccc(NC(=O)CCC(=O)NCCCOCCOCCOCCCNc5ccc6c(c5)C(=O)N(C5CCC(=O)NC5=O)C6=O)c4Cl)c(N)n3)CC2)[C@@H]1N (some centres undefined),Activity,[1],42%
C[C@@H]1OCC2(CCN(c3cnc(Sc4cccc(NC(=O)CCC(=O)NCCCCCCCCCCCCNc5cccc6c5C(=O)N(C5CCC(=O)NC5=O)C6=O)c4Cl)c(N)n3)CC2)[C@@H]1N (some centres undefined),Activity,[1],18%
C[C@@H]1OCC2(CCN(c3cnc(Sc4cccc(NC(=O)CCC(=O)NCCCOCCOCCOCCCNc5cccc6c5C(=O)N(C5CCC(=O)NC5=O)C6=O)c4Cl)c(N)n3)CC2)[C@@H]1N (some centres undefined),Activity,[1],46%
same,Activity,[4],Dose-Dependent Effect
same,DC50,[5],6.02 nM
same,Activity,[6],> 50%
same,Activity,[7],> 90%
same,IC50,MV4-11 [2],207 nM
same,Activity,MV4-11 [8],Dose-Dependent Effect
same,viability at 0.07 µM,MV4-11 [9]; [25],87.5%
same,Activity,MV4-11 [10],4.76%
same,Activity,MV4-11 [11],8.01%
same,Activity,MV4-11 [12],0.175%
same,viability at 0.2 µM,MV4-11 [13]; [25],81%
same,Activity,MV4-11 [14],7.23%
same,Activity,MV4-11 [15],11.3%
same,Activity,MV4-11 [16],0.39%
same,viability at 0.6 µM,MV4-11 [17]; [25],76.9%
same,Activity,MV4-11 [18],7.88%
same,Activity,MV4-11 [19],14.3%
same,Activity,MV4-11 [20],0.907%
same,Activity,[21],inactive
same,IC50,MV4-11 [22],2630 nM
same,IC50,MV4-11 [23],207 nM
same,IC50,[3],202 nM
C[C@@H]1OCC2(CCN(c3cnc(Sc4cccc(NC(=O)CCC(=O)NCCCCCCCCNc5cccc6c5C(=O)N(C5CCC(=O)NC5=O)C6=O)c4Cl)c(N)n3)CC2)[C@@H]1N (some centres undefined),Activity,[1],22%
C[C@@H]1OCC2(CCN(c3cnc(Sc4cccc(NC(=O)CCC(=O)NCCOCCOCCNc5ccc6c(c5)C(=O)N(C5CCC(=O)NC5=O)C6=O)c4Cl)c(N)n3)CC2)[C@@H]1N (some centres undefined),Activity,[1],< 5%
CC1(N)CCN(c2cnc(-c3cccc(Cl)c3Cl)c(N)n2)CC1,IC50,MV4-11 [2],475 nM
same,Activity,MV4-11 [9],94%
same,Activity,MV4-11 [10],3.98%
same,Activity,MV4-11 [11],4.52%
same,Activity,MV4-11 [12],0.078%
same,Activity,MV4-11 [13],88.5%
same,Activity,MV4-11 [14],4.68%
same,Activity,MV4-11 [15],6.43%
same,Activity,MV4-11 [16],0.099%
same,Activity,MV4-11 [17],86.5%
same,Activity,MV4-11 [18],5.08%
same,Activity,MV4-11 [19],7.74%
same,Activity,MV4-11 [20],0.098%
same,IC50,MV4-11 [22],803 nM
same,IC50,MV4-11 [23],572 nM
same,Activity,MV4-11 [24],Active
